{"source": "ChEMBL document CHEMBL3785009", "about": "“Oxadiazole-Based Cell Permeable Macrocyclic Transition State Inhibitors of Norovirus 3CL Protease” (J Med Chem, 2016)", "key": {"[1]": {"assay": "Antiviral activity against Murine norovirus1 infected in […] cells assessed as inhibition of virus induced cytopathic effect after 48 hrs by CytoTox96 nonradioactive cytotoxicity assay", "conditions": "Murine norovirus 1, 48 h"}, "[2]": {"assay": "Inhibition of Norovirus 3C-like protease using Edans-DFHLQGP-Dabcyl fluorogenic substrate after 30 mins as substrate by FRET assay", "how_it_was_run": "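FRET assay with the fluorogenic substrate derived from NV polyprotein cleavage sites. Compounds tested up to 100 μM. IC50 from at least two independent experiments.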"}, "[3]": {"assay": "Cytotoxicity against human HG23 cells by CytoTox96 nonradioactive cytotoxicity assay", "assay_type": "functional", "how_it_was_run": "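HG23 cells (Huh-7 cells harbouring NV replicon) exposed to compound in serial dilution up to 100 µM; cytotoxicity read with a nonradioactive cytotoxicity kit; CC50 taken as concentration giving 50% cytotoxicity; at least two independent experiments.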"}, "Norovirus": {"tested_on": "Norovirus", "assay": "Antiviral activity against Norovirus infected in human HG23 cells assessed as reduction in RNA levels after 48 hrs by RT-PCR", "assay_type": "functional, cell-based", "conditions": "for EC50 / EC90: HG23, 48 h", "how_it_was_run": "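HG23 cells are Huh-7 cells carrying the NV replicon. Cells were seeded 1 day before treatment with compound (1.0–100 μM) for 48 h. Total RNA was extracted and norovirus and β-actin RNA measured by qRT-PCR. EC50/EC90 derived from % RNA reduction versus mock after β-actin normalization. At least two independent experiments; mean and standard deviation reported.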"}}}
{"smiles": "CC(C)(C)OC(=O)N[C@H]1CCC2=NN=C(CCNC(=O)CC[C@@H](C=O)NC(=O)[C@H](CC3CCCCC3)NC1=O)O2", "values": [{"measurement": "EC50", "setting": "[1]", "value": 19.9, "unit": "µM"}, {"measurement": "IC50", "setting": "[2]", "value": 14.5, "unit": "µM"}, {"measurement": "CC50", "setting": "[3]", "value": "> 100", "unit": "µM"}, {"measurement": "EC50", "setting": "Norovirus", "value": 5.1, "unit": "µM"}, {"measurement": "EC90", "setting": "Norovirus", "value": 38.2, "unit": "µM"}]}
{"smiles": "CC(C)(C)OC(=O)N[C@H]1CCC2=NN=C(CCCNC(=O)CC[C@@H](C=O)NC(=O)[C@H](CC3CCCCC3)NC1=O)O2", "values": [{"measurement": "EC50", "setting": "[1]", "value": "> 100", "unit": "µM"}, {"measurement": "IC50", "setting": "[2]", "value": 45.1, "unit": "µM"}, {"measurement": "CC50", "setting": "[3]", "value": "> 100", "unit": "µM"}, {"measurement": "EC50", "setting": "Norovirus", "value": 9.4, "unit": "µM"}, {"measurement": "EC90", "setting": "Norovirus", "value": 73.3, "unit": "µM"}]}
{"smiles": "CC(C)C[C@@H]1NC(=O)[C@@H](NC(=O)OC(C)(C)C)CC2=NN=C(CNC(=O)CC[C@@H](C=O)NC1=O)O2", "values": [{"measurement": "EC50", "setting": "[1]", "value": "> 100", "unit": "µM"}, {"measurement": "IC50", "setting": "[2]", "value": "> 100", "unit": "µM"}, {"measurement": "CC50", "setting": "[3]", "value": "> 100", "unit": "µM"}, {"measurement": "EC50", "setting": "Norovirus", "value": 19.4, "unit": "µM"}, {"measurement": "EC90", "setting": "Norovirus", "value": "> 100", "unit": "µM"}]}
{"smiles": "CC(C)(C)OC(=O)N[C@H]1CCC2=NN=C(CCCCNC(=O)CC[C@@H](C=O)NC(=O)[C@H](CC3CCCCC3)NC1=O)O2", "values": [{"measurement": "EC50", "setting": "[1]", "value": 10.9, "unit": "µM"}, {"measurement": "IC50", "setting": "[2]", "value": 18.5, "unit": "µM"}, {"measurement": "CC50", "setting": "[3]", "value": "> 100", "unit": "µM"}, {"measurement": "Activity", "setting": "Norovirus", "value": "Dose-dependent effect"}, {"measurement": "EC50", "setting": "Norovirus", "value": 6.5, "unit": "µM"}, {"measurement": "EC90", "setting": "Norovirus", "value": 18.2, "unit": "µM"}]}
{"smiles": "CC(C)C[C@@H]1NC(=O)[C@@H](NC(=O)OC(C)(C)C)CCC2=NN=C(CNC(=O)CC[C@@H](C=O)NC1=O)O2", "values": [{"measurement": "EC50", "setting": "[1]", "value": "> 100", "unit": "µM"}, {"measurement": "IC50", "setting": "[2]", "value": 34.3, "unit": "µM"}, {"measurement": "CC50", "setting": "[3]", "value": "> 100", "unit": "µM"}, {"measurement": "EC50", "setting": "Norovirus", "value": 18.1, "unit": "µM"}, {"measurement": "EC90", "setting": "Norovirus", "value": 72.7, "unit": "µM"}]}
{"smiles": "CC(C)C[C@@H]1NC(=O)[C@@H](NC(=O)OC(C)(C)C)CCC2=NN=C(CCNC(=O)CC[C@@H](C=O)NC1=O)O2", "values": [{"measurement": "EC50", "setting": "[1]", "value": 9.8, "unit": "µM"}, {"measurement": "IC50", "setting": "[2]", "value": 15.3, "unit": "µM"}, {"measurement": "CC50", "setting": "[3]", "value": "> 100", "unit": "µM"}, {"measurement": "EC50", "setting": "Norovirus", "value": 2.5, "unit": "µM"}, {"measurement": "EC90", "setting": "Norovirus", "value": 23.4, "unit": "µM"}]}
{"smiles": "CC(C)C[C@@H]1NC(=O)[C@@H](NC(=O)OC(C)(C)C)CCC2=NN=C(CCCNC(=O)CC[C@@H](C=O)NC1=O)O2", "values": [{"measurement": "EC50", "setting": "[1]", "value": 11.1, "unit": "µM"}, {"measurement": "IC50", "setting": "[2]", "value": 21.3, "unit": "µM"}, {"measurement": "CC50", "setting": "[3]", "value": "> 100", "unit": "µM"}, {"measurement": "EC50", "setting": "Norovirus", "value": 5.9, "unit": "µM"}, {"measurement": "EC90", "setting": "Norovirus", "value": 30.5, "unit": "µM"}]}
{"smiles": "CC(C)(C)OC(=O)N[C@H]1CCC2=NN=C(CCCCCNC(=O)CC[C@@H](C=O)NC(=O)[C@H](CC3CCCCC3)NC1=O)O2", "values": [{"measurement": "EC50", "setting": "[1]", "value": "> 100", "unit": "µM"}, {"measurement": "IC50", "setting": "[2]", "value": 8.6, "unit": "µM"}, {"measurement": "CC50", "setting": "[3]", "value": "> 100", "unit": "µM"}, {"measurement": "EC50", "setting": "Norovirus", "value": 51.2, "unit": "µM"}, {"measurement": "EC90", "setting": "Norovirus", "value": "> 100", "unit": "µM"}]}
